Reference: ChEMBL document CHEMBL1138570, “2-Acylhydrazino-5-arylpyrrole derivatives: synthesis and antifungal activity evaluation” (Eur J Med Chem, 2009)
≈ marks a conversion by molar mass, not a printed value.

Experiments:
Candida parapsilosis [1] = assay: Antimicrobial activity against Candida parapsilosis after 72 hrs by broth microdilution method; assay type: functional; conditions: Lodderomyces parapsilosis
How it was run: (§1)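 MFC: after MIC reading, a sample from each well was plated on Sabouraud dextrose agar and incubated 72 h at 35 °C. MFC was taken as the minimum concentration killing >99% of the original inoculum. The MIC step was NCCLS broth microdilution in MOPS-buffered RPMI 1640 (pH 7.0), with 2 ×10⁴ cells/mL, overnight at 35 °C.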

Pichia kudriavzevii [2] = assay: Antimicrobial activity against Candida krusei after 72 hrs by broth microdilution method; assay type: functional; how it was run: as §1
Nakaseomyces glabratus [3] = assay: Antimicrobial activity against Candida glabrata after 72 hrs by broth microdilution method; assay type: functional; how it was run: as §1
Pichia kudriavzevii [4] = assay: Antimicrobial activity against Candida krusei by broth microdilution method; assay type: functional
How it was run: (§2)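 MIC by NCCLS broth microdilution. Medium was RPMI 1640 with L-glutamine, buffered with 0.165 M MOPS at pH 7.0. Twofold drug dilutions ran 0.008–200 mg/L. Inoculum was set spectrophotometrically to 10⁶ CFU/mL, then diluted in medium to 2 ×10⁴ cells/mL. Plates were incubated overnight at 35 °C in humid air, agitated, and read visually and at 450 nm.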

[5] = Toxicity against human SF268 cells assessed as growth inhibition at 10 uM; assay type: cell-based; conditions: SF-268 cells, read-out: GI
[6] = Toxicity against human H460 cells assessed as growth inhibition at 10 uM; assay type: cell-based; conditions: NCI-H460 cells, read-out: GI
Candida albicans [7] = assay: Antimicrobial activity against Candida albicans ATCC 10231 by broth microdilution method; assay type: functional; how it was run: as §2
Candida albicans [8] = assay: Antimicrobial activity against Candida albicans ATCC 10231 after 72 hrs by broth microdilution method; assay type: functional; conditions: ATCC 10231, 72 h; how it was run: as §1
[9] = Toxicity against human MCF7 cells assessed as growth inhibition at 10 uM; assay type: cell-based; conditions: read-out: GI
Nakaseomyces glabratus [10] = assay: Antimicrobial activity against Candida glabrata by broth microdilution method; assay type: functional; how it was run: as §2
Candida parapsilosis [11] = assay: Antimicrobial activity against Candida parapsilosis by broth microdilution method; assay type: functional; conditions: Lodderomyces parapsilosis; how it was run: as §2

Row | SMILES | MFC (Candida parapsilosis [1]) [µg/mL] | MFC (Pichia kudriavzevii [2]) [µg/mL] | MFC (Nakaseomyces glabratus [3]) [µg/mL] | MIC (Pichia kudriavzevii [4]) [µg/mL] | inhibition at 10 µM [5] [%] | inhibition at 10 µM [6] [%] | MIC (Candida albicans [7]) [µg/mL] | MFC (Candida albicans [8]) [µg/mL] | inhibition at 10 µM [9] [%] | MIC (Nakaseomyces glabratus [10]) [µg/mL] | MIC (Candida parapsilosis [11]) [µg/mL]
1 | COC(=O)c1cc(-c2ccc(OC)cc2)[nH]c1NNC(C)=O | 6.25 (≈ 20.6 µM) | 6.25 (≈ 20.6 µM) | 12.5 (≈ 41.2 µM) | 3.12 (≈ 10.3 µM) | 0 | 0 | 3.12 (≈ 10.3 µM) | 3.12 (≈ 10.3 µM) | 0 | 3.12 (≈ 10.3 µM) | 3.12 (≈ 10.3 µM)
2 | CCC(=O)NNc1[nH]c(-c2ccc(OC)cc2)cc1C#N | 12.5 (≈ 44 µM) | 12.5 (≈ 44 µM) | 12.5 (≈ 44 µM) | 0.78 (≈ 2.74 µM) | 2.1 | 0 | 0.39 (≈ 1.37 µM) | 6.25 (≈ 22 µM) | 4.6 | 0.78 (≈ 2.74 µM) | 0.78 (≈ 2.74 µM)
3 | COc1ccc(-c2cc(C#N)c(NNC(C)=O)[nH]2)cc1 | 6.25 (≈ 23.1 µM) | 3.12 (≈ 11.5 µM) | 12.5 (≈ 46.2 µM) | 1.56 (≈ 5.77 µM) | 0 | 0 | 1.56 (≈ 5.77 µM) | 6.25 (≈ 23.1 µM) | 0 | 3.12 (≈ 11.5 µM) | 3.12 (≈ 11.5 µM)
4 | CCOC(=O)NNc1[nH]c(-c2ccc(OC)cc2)cc1C#N | 100 (≈ 333 µM) | 50 (≈ 166 µM) | 50 (≈ 166 µM) | 25 (≈ 83.2 µM) | 0 | 31 | 3.12 (≈ 10.4 µM) | 3.12 (≈ 10.4 µM) | 0.9 | 12.5 (≈ 41.6 µM) | 25 (≈ 83.2 µM)
5 | COCCC(=O)NNc1[nH]c(-c2ccc(OC)cc2)cc1C(=O)OC | 12.5 (≈ 36 µM) | 25 (≈ 72 µM) | 25 (≈ 72 µM) | 6.25 (≈ 18 µM) |  |  | 6.25 (≈ 18 µM) | 6.25 (≈ 18 µM) |  | 6.25 (≈ 18 µM) | 6.25 (≈ 18 µM)
6 | C[C@@H]1[C@H](O)[C@@H](C)/C=C/C=C/C=C/C=C/C=C/C=C/C=C/[C@H](O[C@@H]2O[C@H](C)[C@@H](O)[C@H](N)[C@@H]2O)C[C@@H]2O[C@](O)(C[C@@H](O)C[C@@H](O)[C@H](O)CC[C@@H](O)C[C@@H](O)CC(=O)O[C@H]1C)C[C@H](O)[C@H]2C(=O)O [AMPHOTERICIN B] | 1.56 (≈ 1.69 µM) | 1.56 (≈ 1.69 µM) | 1.56 (≈ 1.69 µM) | 0.78 (≈ 0.844 µM) |  |  | 0.39 (≈ 0.422 µM) | 0.78 (≈ 0.844 µM) |  | 0.78 (≈ 0.844 µM) | 0.78 (≈ 0.844 µM)
7 | OC(Cn1cncn1)(Cn1cncn1)c1ccc(F)cc1F [FLUCONAZOLE] | > 100 | 50 (≈ 163 µM) | > 100 | 25 (≈ 81.6 µM) |  |  | 0.78 (≈ 2.55 µM) | > 100 |  | 12.5 (≈ 40.8 µM) | 0.39 (≈ 1.27 µM)
